Source: PubChem BioAssay
PG9 binder – binds the HIV-1 gp120 antibody PG9. TR-FRET gp120-PG9 antibody binding. inhibition, % at 6.7 µM. 0.43% of 360,000 active; in the data active = inhibition above about 8.5%
NR2E3 ag-1 – agonists of human nuclear receptor NR2E3; Q9Y5X4; GST-NR2E3/biotin-RetCOR TR-FRET, 1536-well; inhibition of corepressor binding, % at 4.78 µM; 0.12% of 320,000 active; AID 2300;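 active = percent inhibition above the cutoff of mean plus 3 SD of all tested compounds, set per screening campaign, cut at about 20% in these data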;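 also: 0% = DMSO wells and 100% = biotin wells as full block of FRET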
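Material: NR2E3–RetCOR corepressor complex / Incubation: Compound–protein incubation for 5 h at 4 °C / Dosing: compound at 4.8 µM, single dose / Detection: time-resolved FRET / Benchmarks: high control biotin, low control 0.6% DMSO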
NR1D1 modulator – modulators of human Rev-erb alpha DNA binding; P20393; Rev-erbα–FITC-DNA binding, fluorescence polarization, 90 min; activity, % at 10 µM; 0.79% of 370,000 active; AID 1259318;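 active = activity above about 14%, limit read from the data; passing the limit was not always enough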;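 also: 0% = DMSO wells with 35 nM protein and 100% = DMSO wells with 750 nM protein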
NR2E3 ag-2 – activates human NR2E3 receptor; CHO-S Gal4-NCOR/VP16-NR2E3 two-hybrid, luciferase; inhibition of corepressor binding, % at 3.98 µM; 0.35% of 360,000 active; AID 602229;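 active = inhibition above the mean of all tested compounds plus 3 SD, cut at about 70% in these data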;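 also: 0% = DMSO with NR2E3 transfected cells and 100% = cells lacking NR2E3 construct; higher means lower luciferase signal from less NR2E3 corepressor binding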
NR1D1 mod conf – Rev-erb alpha (human) modulation, hit confirmation | shares compounds with NR1D1 modulator | Rev-erb alpha FITC-DNA binding, fluorescence polarization, 90 min | activation, % at 25 µM | 61% of 3,000 active | AID 1259319;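 active = activation at or above a set limit, or at least 3 SD above the negative control mean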;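 also: 0% = 35 nM protein with DMSO and 100% = 750 nM protein high control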
RORg DNA counter – counter-screen for Rev-erb alpha modulators: RORgamma DNA binding. purified RORgamma protein-FITC-DNA binding, fluorescence polarization. IC50, µM. shares compounds with NR1D1 modulator. 8% of 910 active;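 active = Compounds whose fitted half-maximal concentration for disrupting protein-DNA binding is below 10 micromolar; the record names Rev-erb in its text, so the target is in doubt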
Active calls of the source: *; / = not tested or not shown. Hits are enriched below; roughly 1.5% of the tested compounds scored in any of these assays.

SMILES	PG9 binder	NR2E3 ag-1	NR1D1 modulator	NR2E3 ag-2	NR1D1 mod conf	others
O=c1[nH]c(=S)[nH]c(O)c1N=Nc1ccc2c(c1)OCO2	-16	-8	7	-12	/
CN(c1ccc(O)cc1)c1ccc([N+](=O)[O-])c2nonc12	-7	/	25*	-1	30*	RORg DNA counter=>40
O=[N+]([O-])c1ccc(NCc2ccccc2)c2nonc12	-3	3	38*	/	52*	RORg DNA counter=4.1*
CN1CC(CNC(=O)OCc2ccccc2)CC2c3cccc4c3c(cn4C)CC21 (centres undefined)	/	/	6	/	/
CN1C(=O)C(=Cc2ccc(N3CCOCC3)o2)C(=O)N(C)C1=O	-9	-1	41*	-27	44*	RORg DNA counter=>40
O1[As]2O[As]3O[As]1O[As](O2)O3	/	/	-8	/	/
C[n+]1c(-c2ccccc2)c2cc(N)ccc2c2ccc(N)cc21	-18	-5	-22	14	/
C[C@H]1[C@H](OC(=O)CCC(=O)NCc2ccc(C(=O)O)cc2)O[C@@H]2O[C@@]3(C)CC[C@H]4[C@H](C)CC[C@@H]1C24OO3	/	-2	/	93*	/
COC(C)(C)CCC[C@H](C)C/C=C/C(C)=C/C(=O)OC(C)C	/	/	-8	/	/
Nc1ccc2ccc3cccc[n+]3c2c1	2	7	127*	-54	105*	RORg DNA counter=>40
CCCC(C)C1(CC)C(=O)NC(=O)NC1=O (centres undefined)	/	/	-8	/	/
C[C@@H]1CN([C@H](C)CO)C(=O)CCCn2nncc2CO[C@H]1CN(C)C(=O)Oc1ccccc1	0	/	-2	-24	/
COc1ccc(N=Nc2c(O)[nH]c(=S)[nH]c2=O)cc1	-12	-6	27*	-71	19*
O=C(NC(=O)c1c(F)cccc1F)Nc1cc(Cl)c(OC(F)(F)C(F)C(F)(F)F)cc1Cl (centres undefined)	/	/	3	/	/
CCCCOC(=O)COc1cc(C)cc2oc(=O)c3c(c12)CCC3	-2	2	26*	-11	13
O=[N+]([O-])c1ccc(N2CCCCCC2)c2nonc12	-4	-1	56*	-12	49*	RORg DNA counter=4.1*
O=C1NC(=S)SC1=Cc1ccc(N(CCCl)CCCl)cc1	-2	/	24*	-27	20*
CN1C(=O)C(=Cc2ccc(N3CCCCCC3)o2)C(=O)N(C)C1=S	-3	0	39*	-25	60*	RORg DNA counter=>40
CNc1ccc(C(=O)CC(O)CCC(C)C2OC(=O)CC(O)CC(=O)CC(O)CC(O)CC(O)CC(O)CC3(O)CC(O)C(C(=O)OC)C(CC(O[C@@H]4O[C@H](C)[C@@H](O)[C@H](N)[C@@H]4O)/C=C/C=C/C=C/C=C/C=C/C=C/C=C/C2C)O3)cc1 (some centres undefined)	/	/	6	/	/
O=c1[nH]c(=S)[nH]c(O)c1N=Nc1ccc2c(c1)OCCO2	-13	-2	30*	-80	25*
O=[N+]([O-])c1ccc(N2CCOCC2)c2cccnc12	-2	-2	5	-9	/
Cc1ccccc1N1C(=O)NC(=O)/C(=C/c2ccc(N3CCOCC3)o2)C1=O	-4	2	17	22	/
O=c1c(C=NCc2cccs2)c(O)n(C2CCCCC2)c(=O)n1C1CCCCC1	0	0	63*	-6	2
CCCCCCn1c(=O)c(C(=O)Nc2cnccn2)c(O)c2ccccc21	-2	1	14*	-16	17
O=c1cc(C(F)(F)F)c2cc3c4c(c2o1)CCCN4CCC3	2	2	0	-20	/
SMILES	PG9 binder	NR2E3 ag-1	NR1D1 modulator	NR2E3 ag-2	NR1D1 mod conf	others
CC1(C)CC(=O)C2=C(C1)NC(=O)C21C(C(=O)OC(C)(C)C)=C(N)Oc2ccc(Br)cc21 (centres undefined)	1	-2	-1	11	/
Cc1cc2c(C(F)(F)F)cc(=O)oc2c2c1NCCC2	3	2	17*	-9	17*
Cn1cc(Br)c(C(=O)Nc2ccc3c(C(F)(F)F)cc(=O)oc3c2)n1	0	/	15*	-16	3
CN1/C(=C\C=C2C(=O)NC(=S)NC2=O)C(C)(C)c2ccccc21	-25	/	25*	4	53*	RORg DNA counter=>40
Oc1cc(Cl)c(Cl)cc1Cl	-1	/	-7	/	/
Cc1ccccc1-n1c(CF)nc2ccc(N)cc2c1=O	/	/	-1	/	/
CCN(CCNc1ccc([N+](=O)[O-])c2cccnc12)S(=O)(=O)c1ccccc1	1	0	2	-37	/
